Measurements pooled from the literature.
Target: Rho-associated protein kinase 2 (ROCK2, Homo sapiens, UniProt O75116)

Structure (SMILES) | read-out | action | method | concentration | measurement | value
Cc1ccc(-n2nc(C(C)(C)C)cc2NC(=O)Nc2ccc(OCCN3CCOCC3)c3ccccc23)cc1 | enzyme activity | inhibitor | – | 10 µM | inhibition | -3%
CN(c1ncccc1CNc1nc(Nc2ccc3c(c2)CC(=O)N3)ncc1C(F)(F)F)S(C)(=O)=O | enzyme activity | inhibitor | – | 1 µM | inhibition | 11.3%
CCCOc1ccc(OC)c(F)c1C(=O)c1ccc(C(=O)N[C@@H]2CNC[C@H]2NC(=O)c2ccc3[nH]ncc3c2)cc1 | enzyme activity | inhibitor | – | 0.5 µM | remaining activity | 6%
Cn1cnc(Br)c1C1=CN(c2ncnc3[nH]cnc23)CCS1 | enzyme activity | inhibitor | radiometric | 2 µM | inhibition | 77.6%
Cc1ccc(Nc2nccc(N(C)c3ccc4c(C)n(C)nc4c3)n2)cc1S(N)(=O)=O | enzyme activity | inhibitor | – | 10 µM | inhibition | -27%
O=S(=O)(NCCNC/C=C/c1ccc(Br)cc1)c1cccc2cnccc12 | cell-free assay | – | – | 0.5 µM | remaining signal | 15.4%
COc1cc2ncnc(Nc3ccc(Oc4ccccc4)cc3C)c2cc1OC | enzyme activity | inhibitor | – | 1 µM | inhibition | 1%
O=C(NCc1ncc(C(F)(F)F)cc1Cl)c1ccc2c(c1)C1(CCS(=O)(=O)CC1)[C@H](C1CC1)N2S(=O)(=O)c1ccc(F)cc1 | cell-free assay | – | competition with immobilised ligand | 1 µM | remaining binding | 95%
CCOc1cc(-c2nncn2C)ccc1Nc1ncc2cc(C)nc(NCC(C)(C)C)c2n1 | enzyme activity | inhibitor | FRET | 1 µM | inhibition | < 15%
Nc1nc(Nc2ccccc2)sc1C(=O)c1c(F)cccc1F | enzyme activity | inhibitor | – | 10 µM | remaining activity | 55%
O=C1NC(c2ccccn2)Sc2ccccc21 (centres unmarked) | cell-free assay | – | competition with immobilised ligand | 1 µM | remaining binding | 67%
Cc1cnc(NC2CCOCC2)nc1-n1cnc(C(=O)NC(CN)c2cc(F)cc(Cl)c2)c1 (centres unmarked) | enzyme activity | inhibitor | radiometric | 1 µM | remaining activity | 25%
CNC(=O)c1cc(Oc2ccc(NC(=O)Nc3ccc(Cl)c(C(F)(F)F)c3)cc2)ccn1 | enzyme activity | inhibitor | – | 10 µM | inhibition | 38%
Fc1cccc(-n2cnc3c(NCc4nc5c(F)c(F)ccc5[nH]4)nc(N4CCOCC4)nc32)c1 | binding | – | competition with immobilised ligand | 10 µM | binding vs control | 54%
CN([C@@H]1CCc2c(CC(=O)O)c3ccccc3n2C1)S(=O)(=O)c1ccc(F)cc1 | cell-free assay | – | competition with immobilised ligand | 1 µM | remaining binding | 100%
C[C@@H](N)[C@H]1CC[C@H](C(=O)Nc2ccncc2)CC1 | cell-free assay | – | – | 0.5 µM | remaining signal | 26.3%
Cn1cncc1C1=CN(c2ncnc3[nH]cnc23)CCS1 | enzyme activity | inhibitor | radiometric | 50 nM | inhibition | 19.6%
CC/C(=N\NC(=O)C(C)Nc1ccccc1)c1ccc(O)c(C)c1O (centres unmarked) | enzyme activity | inhibitor | – | 0.1 µM | inhibition | 25.7%

Structure (SMILES) | read-out | action | method | concentration | measurement | value
CC(C)(C)c1nc(-c2cccc(NS(=O)(=O)c3c(F)cccc3F)c2F)c(-c2ccnc(N)n2)s1 | enzyme activity | inhibitor | radiometric | 1 µM | remaining activity | 103%
CC(=O)N1CCC(c2ccc(C(=O)NC3=NCCN3)cc2C(F)(F)F)CC1 | cell-free assay | – | competition with immobilised ligand | 1 µM | remaining binding | 73%
CNCc1ccc(-c2cc(-c3nc(-c4ccc(S(=O)(=O)C(C)C)cc4)cnc3N)on2)cc1 | enzyme activity | inhibitor | – | 2 µM | inhibition | 13%
COc1cc(Cl)c(C(=O)N[C@@H](CN[C@H]2CC[C@@H](N)CC2)Cc2ccc(C#N)cc2)cc1-c1ccc(CN[C@H](C)c2ccc(C)cc2)o1 | enzyme activity | inhibitor | – | 1 µM | remaining activity | 96%
CN(C)CC#Cc1ccc(OCCCc2sc(N3CCc4cccc(C(=O)Nc5nc6ccccc6s5)c4C3)nc2C(=O)O)c(F)c1 | cell-free assay | – | competition with immobilised ligand | 1 µM | remaining binding | 100%
CC(C)c1ccc(NC(=O)c2cccs2)c(-c2nc3ccccc3[nH]c2=O)c1 | enzyme activity | inhibitor | – | 1 µM | activity vs control | 119%
CS(=O)(=O)Nc1cccc(-c2csc(NC(=O)CSc3nc4nccnc4c(=O)n3CCc3ccccc3)n2)c1 | enzyme activity | inhibitor | – | 10 µM | inhibition | 5%
COc1cc(Nc2cnc(C#N)c(O[C@H](C)CN(C)C)n2)ncc1-c1cnn(C)c1 | enzyme activity | inhibitor | radiometric | 1 µM | remaining activity | 92%
Nc1ncnc2occ(-c3ccc(NC(=O)Nc4cc(C(F)(F)F)ccc4F)cc3)c12 | cell-free assay | inhibitor | – | 20 µM | remaining signal | 0%
N#CCCc1ccc2c(c1)-c1[nH]c3ccc([N+](=O)[O-])cc3c1CC(=O)N2 | cell-free assay | – | – | 0.5 µM | remaining signal | 28.6%
COc1cccc(CNC(=O)c2nc3scc(COCc4ccc(C(=O)O)cc4)c3c(=O)[nH]2)c1 | cell-free assay | – | competition with immobilised ligand | 1 µM | remaining binding | 69.1%
Nc1nc(NC2CCCCC2)sc1C(=O)c1ccccc1 | enzyme activity | inhibitor | – | 10 µM | remaining activity | 97%
FC(F)(F)c1ccc2c(c1)nc(-c1cccnc1)n2C1CC1 | cell-free assay | – | competition with immobilised ligand | 1 µM | remaining binding | 100%
Oc1cccc(-c2nc(N3CCOCC3)c3oc4ncccc4c3n2)c1 | enzyme activity | inhibitor | – | 10 µM | remaining activity | 91%
CN(C(=O)c1ccccc1)c1cc(N(C)c2ccc3c(c2)CCc2ccc(C(=O)NCCN4CCOCC4)cc2C3=O)ccc1F | cell-free assay | – | competition with immobilised ligand | 1 µM | remaining binding | 100%
O=C(Nc1cnn(-c2csc(C(=O)NC3COC3)c2)c1)Nc1c(F)cccc1Cl | enzyme activity | inhibitor | – | 5 µM | remaining activity | 107%
CCN(CC)CCNC(=O)c1c(C)[nH]c(/C=C2\C(=O)Nc3ccc(F)cc32)c1C | cell-free assay | – | – | 0.5 µM | remaining signal | 72.1%
